Data set [1] concerns the target UDP-N-acetylglucosamine 1-carboxyvinyltransferase (Escherichia coli K-12) (UniProt P0A749). Put plainly: Inhibition of recombinant Escherichia coli MurA assessed as residual activity at 500 uM using UDP-N-acetylglucosamine as substrate preincubated for 30 mins in presence of 1 mM DTT followed by substrate addition and measured by malachite green based colorimetric assay relative to control.

Data set [2] in a line: Thiol reactivity of compound measured by TNB2- assay. The class given is physicochemical. In outline:
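Reactivity toward the thiol surrogate TNB2– in a nonproteinaceous setting without TCEP. Reversibility tested by adding TCEP and checking that absorbance was restored.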

The target of data set [3] is D-alanine--D-alanine ligase B (Escherichia coli K-12) (UniProt P07862). Put plainly: Inhibition of recombinant Escherichia coli DdlB assessed as residual activity at 500 uM using D-alanine as substrate incubated for 20 mins and measured by malachite green based colorimetric assay relative to control. In outline: (§1)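 Screened at 500–625 μM with malachite green colorimetric read-out. Activity threshold was <50% residual activity.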

Data set [4] deals with UDP-N-acetylglucosamine 1-carboxyvinyltransferase (Escherichia coli K-12) (UniProt P0A749). Put plainly: Inhibition of recombinant Escherichia coli MurA assessed as residual activity at 500 uM using UDP-N-acetylglucosamine as substrate preincubated for 30 mins followed by substrate addition and measured by malachite green based colorimetric assay relative to control. In outline: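 E. coli MurA at 500–625 μM with 30 min preincubation before substrate addition. Malachite green colorimetric read-out. Activity threshold was <50% residual activity.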

Data set [5] is described as follows: Redox activity of compound assessed as redox index at 100 uM measured by HRP-PR assay. The format is physicochemical. In outline:
(§2)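 H2O2 from redox cycling, with or without DTT, detected with horseradish peroxidase-phenol red (HRP-PR).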

The nature of data set [6]: Redox activity of compound assessed as redox index at 1 uM measured by resazurin assay. The class given is physicochemical. In outline:
(§3)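 Free radicals formed by redox cycling with DTT detected with resazurin by fluorimetric read-out. Spectral interference checked.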

A short description of data set [7]: Redox activity of compound assessed as redox index at 100 uM in presence of 1 mM DTT measured by HRP-PR assay. The format is physicochemical. In outline: as §2
Data set [8] addresses UDP-N-acetylglucosamine 1-carboxyvinyltransferase (Escherichia coli K-12) (UniProt P0A749). Put plainly: Inhibition of recombinant Escherichia coli MurA assessed as residual activity at 500 uM using UDP-N-acetylglucosamine as substrate and measured by malachite green based colorimetric assay relative to control. Put shortly: as §1
Data set [9] in a line: Redox activity of compound assessed as redox index at 100 uM measured by H2DCFDA assay. The class given is physicochemical. Put shortly:
(§4)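 Reactive oxygen species, with or without the reducing agent TCEP, detected with the fluorescent probe H2DCFDA. Compound spectral interference (autofluorescence) checked under the assay conditions.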

Data set [10] addresses Replicase polyprotein 1ab (Severe acute respiratory syndrome coronavirus 2) (UniProt P0DTD1). Nature of the data set: Inhibition of recombinant SARS-CoV-2 3CLpro expressed in Escherichia coli NiCo21(DE3) assessed as residual activity at 500 uM using DABCYL-KTSAVLQSGFRKME-EDANS as substrate preincubated for 30 mins followed by substrate addition and measured by FRET assay relative to control. In outline: (§5)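 Kinetic fluorescence read-out of cleavage of a FRET substrate carrying a DABCYL–EDANS pair. Compounds were tested at 500–625 μM, and <50% residual activity was taken as the activity threshold. To exclude false positives, absorbance at the excitation and emission wavelengths and autofluorescence of the compounds were measured.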

The nature of data set [11]: Redox activity of compound assessed as redox index at 100 uM in presence of 100 uM TCEP measured by H2DCFDA assay. The format is physicochemical. Put shortly:
as §4

Data set [12] relates to Mycobacterium tuberculosis. Nature of the data set: Inhibition of Mycobacterium tuberculosis MetAP1a assessed as residual activity at 625 uM using L-methionine 7-amido-4-methylcoumarin as fluorogenic substrate and measured by fluorescence based assay. Put shortly:
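Kinetic fluorescence assay in which the enzyme hydrolyses L-methionine 7-amido-4-methylcoumarin to fluorescent 7-amino-4-methylcoumarin. Compounds were tested at 500–625 μM, and activity was called at <50% residual activity. Spectral interference was checked by measuring absorbance at the excitation and emission wavelengths and compound autofluorescence.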

A short description of data set [13]: Aqueous stability of the compound at pH 7.4 measured after 60 mins by spectrophotometric analysis. The class given is physicochemical. The conditions noted are these: buffer, pH 7.4, 1 h. Put shortly:
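Followed by spectrophotometry as changes in the compound absorption spectrum over time in 50 mM Tris-HCl pH 7.4, 0.5 mM EDTA, read after 60 min in 96-well microplate format. Compounds with low absorbance were not evaluated.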

Data set [14] can be described thus: Redox activity of compound assessed as redox index at 10 uM measured by resazurin assay. The class given is physicochemical. Put shortly:
as §3
On the technique in general: The colour change of resazurin is a common sign of viable cells or microbes.

The target in data set [15] is Replicase polyprotein 1ab (Severe acute respiratory syndrome coronavirus 2) (UniProt P0DTD1). Nature of the data set: Inhibition of recombinant SARS-CoV-2 3CLpro expressed in Escherichia coli NiCo21(DE3) assessed as residual activity at 500 uM using DABCYL-KTSAVLQSGFRKME-EDANS as substrate preincubated for 30 mins in presence of 1mM DTT followed by substrate addition and measured by FRET assay relative to control. Put shortly: as §5

UDP-N-acetylglucosamine 1-carboxyvinyltransferase (Escherichia coli K-12), sequence (P0A749 whole entry): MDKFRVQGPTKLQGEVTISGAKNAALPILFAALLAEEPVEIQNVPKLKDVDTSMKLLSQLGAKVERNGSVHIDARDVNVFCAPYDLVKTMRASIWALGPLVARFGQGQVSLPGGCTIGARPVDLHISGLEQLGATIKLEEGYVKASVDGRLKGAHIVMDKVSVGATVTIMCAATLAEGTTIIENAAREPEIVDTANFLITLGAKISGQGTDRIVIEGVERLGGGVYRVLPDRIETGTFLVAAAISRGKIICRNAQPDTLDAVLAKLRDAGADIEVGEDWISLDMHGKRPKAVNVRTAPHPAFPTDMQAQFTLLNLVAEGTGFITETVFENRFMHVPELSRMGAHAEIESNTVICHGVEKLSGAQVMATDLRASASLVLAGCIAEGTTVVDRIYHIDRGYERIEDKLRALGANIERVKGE

As for `O=C(O)c1csc(-c2ccc(F)cc2)n1`, the Activity in [1] is 90%; in data set [2], “Active”; in data set [3] it was 94%; in data set [4], 12.8%; in [8] it was 58.7%; in [10], 82.6%. Also, the Activity in data set [12] was found to be 141%; in data set [15], 88.1%. The Activity_index in [5] was determined as 0.8; in data set [6] it was 0.9; in data set [7], 1; in data set [9] it was 1.1; in [11], 0.8; in [14] it was 0.9. Besides, the Stability result in [13] is given as “Stable”.

As to `N#Cc1cnc(Br)s1`, the Activity in data set [1] is 100%; in data set [2] it was “Active”; in data set [3], 94%; in data set [4], 94.3%; in data set [8] it was 96%; in [10] it was 101%. The Activity in data set [12] is 128%; in data set [15] it was 75.5%. The Activity_index was 1 in data set [5]; 0.9 in data set [6]; 1 in [7]; 1 in data set [9]; 0.8 in data set [11]; 1 in [14]. Besides, the Stability result in data set [13] is “Stable”.

Regarding `N#Cc1cnc(N)s1`, the Activity in [1] was 102%; in [2], “Active”; in data set [3], 91%; in [4] it was 6.1%; in [8], 18.9%; in data set [10] it was 1.1%. For the same molecule, the figures for the Activity in data set [12] and in data set [15] were 90.8% and 74.1%, respectively. Also, the Activity_index in data set [5] is listed as 1; in [6], 0.9; in data set [7], 1; in data set [9], 1; in [11], 0.8; in [14], 1.2. Also, in data set [13], the Stability result is “Stable”.

For the molecule `Nc1ncc(Br)s1`, the Activity is 100% in data set [1]; “Active” in [2]; 91% in data set [3]; 9% in data set [4]; 21.1% in data set [8]; 42.5% in [10]. Also, the Activity was found to be 156% in data set [12] and 79.4% in data set [15]. Further, the Activity_index in data set [5] came out at 1; in [6] it was 0.9; in data set [7] it was 1; in data set [9], 1.6; in data set [11], 1.5; in [14] it was 1.1. Also, in data set [13], the Stability result is “Stable”.

On to `O=C(O)c1csc(Nc2cccc3ncccc23)n1`, for which the Activity in data set [1] is 80.9%; in data set [2], “Active”; in data set [3], 82%; in data set [4] it was 0%; in [8], 1.4%; in data set [10], 42.7%. Further, the Activity stood at 36.8% in data set [12] and 41.2% in data set [15]. The Activity_index in data set [5] was found to be 1; in data set [6], 1; in data set [7], 1; in data set [9], 1.3; in [11] it was 1.6; in data set [14], 2.4. In data set [13], the Stability result was “Stable”.

Consider `O=S(=O)(Cc1ccccc1)Nc1nccs1`, for which the Activity was 94% in data set [1]; “Active” in data set [2]; 93% in [3]; 0% in data set [4]; 0% in data set [8]; 20% in data set [10]. Further, the Activity stood at 45.2% in data set [12] and 82.8% in data set [15]. The Activity_index in data set [5] is 0.8; in data set [6] it was 1; in [7] it was 1; in [9] it was 22.2; in data set [11], 10.2; in [14], 2. Besides, the Stability entry in [13] is listed as “Stable”.

On to `N#Cc1cnc(NC(=O)C(=O)O)s1`, for which the Activity is 114% in [1]; “Active” in [2]; 105% in data set [3]; 90.6% in [4]; 112% in data set [8]; 104% in data set [10]. For the same molecule, the values for the Activity in data set [12] and in [15] were 150% and 97.6%, respectively. The Activity_index in [5] is listed as 1; in data set [6], 0.9; in data set [7] it was 1; in [9], 0.9; in data set [11] it was 0.7; in [14] it was 0.9. The Stability entry in data set [13] is reported as “Stable”.

Take `COC(=O)CC(=O)Nc1ncc(C#N)s1`: the Activity is 112% in data set [1]; “Active” in data set [2]; 88% in [3]; 5.8% in data set [4]; 29.7% in [8]; -4.7% in data set [10]. Also, the Activity is 92.6% in [12] and 86.3% in data set [15]. Besides, the Activity_index is listed as 1 in data set [5]; 0.9 in data set [6]; 1 in data set [7]; 0.9 in [9]; 1 in data set [11]; 1 in [14]. For the same molecule, the Stability entry in [13] was “Stable”.

As for `Cc1cnc(N)s1`, the Activity in data set [1] was 94.6%; in [2] it was “Active”; in [3], 92%; in data set [4], 85.2%; in data set [8] it was 95.2%; in [10], 88%. Also, the Activity in data set [12] was found to be 118%; in data set [15], 79.8%. Further, the Activity_index came to 1 in [5]; 1 in data set [6]; 1 in [7]; 1.3 in data set [9]; 1.3 in [11]; 0.9 in data set [14]. The Stability entry in data set [13] is reported as “Stable”.

In the case of `CCOC(=O)c1sc(Br)nc1C`, the Activity is 103% in [1]; “Active” in data set [2]; 93% in data set [3]; 9.1% in data set [4]; 19.5% in data set [8]; 91.6% in [10]. Moreover, the Activity in [12] was 115%; in data set [15], 85.8%. Besides, the Activity_index stood at 1 in data set [5]; 0.9 in data set [6]; 1 in data set [7]; 1.3 in data set [9]; 1.3 in data set [11]; 0.9 in data set [14]. The Stability result in [13] is “Unstable”.

Consider `CCOC(=O)c1csc(N)n1`, for which the Activity in data set [1] was 105%; in [2], “Active”; in data set [3] it was 89%; in data set [4], 9%; in data set [8] it was 18.6%; in data set [10], 18.9%. In addition, the Activity amounted to 93.7% in data set [12] and 76.3% in data set [15]. In addition, the Activity_index in data set [5] worked out at 0.8; in data set [6], 0.9; in [7], 1; in data set [9], 1.1; in data set [11], 0.7; in [14], 1. Further, the Stability result in data set [13] was “Stable”.

The values above are taken from ChEMBL document CHEMBL5104216, “Fragment-Sized Thiazoles in Fragment-Based Drug Discovery Campaigns: Friend or Foe?” (ACS Med Chem Lett, 2022).
